Experimental data: ChEMBL document CHEMBL1127395, “Synthesis and antimicrobial activity of novel 3-[(aminopyrimidiniumyl)thio]methyl cephalosporins” (1994)
In brackets after ≈: the same amount, converted by molar mass.

How the values were obtained:
Serratia marcescens = test: In vitro minimum inhibitory concentration for Serratia marcescens (ATCC-27117) by agar dilution method; assay type: functional
Outline: (§1)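 Two-fold serial dilutions of each compound dispersed in Mueller-Hinton agar; plates spot-inoculated with 2 μL of standard test strain at 10^7 CFU/mL, incubated 37 °C for 20 h; MIC read as lowest concentration inhibiting growth.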

[1] = system: Staphylococcus epidermidis; test: In vitro minimum inhibitory concentration for Staphylococcus epidermidis (ATCC-12228) by agar dilution method; assay type: functional; outline: as §1
Escherichia coli = test: In vitro minimum inhibitory concentration for Escherichia coli (ATCC-10536) by agar dilution method; assay type: functional; outline: as §1
Proteus vulgaris = test: In vitro minimum inhibitory concentration for Proteus vulgaris (ATCC-6059) by agar dilution method; assay type: functional; outline: as §1
Klebsiella aerogenes = test: In vitro minimum inhibitory concentration for Enterobacter aerogenes (ATCC-29751) by agar dilution method; assay type: functional; outline: as §1
Staphylococcus aureus = test: In vitro minimum inhibitory concentration for Staphylococcus aureus (ATCC 6538p) by agar dilution method; assay type: functional; outline: as §1
Pseudomonas aeruginosa [2] = test: In vitro minimum inhibitory concentration for Pseudomonas aeruginosa (ATCC 10145) by agar dilution method; assay type: functional; outline: as §1
Pseudomonas aeruginosa [3] = test: In vitro minimum inhibitory concentration for Pseudomonas aeruginosa (ATCC-27853) by agar dilution method; assay type: functional; outline: as §1
Enterobacter cloacae = test: In vitro minimum inhibitory concentration for Enterobacter cloacae (ATCC-27508) by agar dilution method; assay type: functional; outline: as §1
Salmonella typhimurium = test: In vitro minimum inhibitory concentration for Salmonella Typhimurium (ATCC-14028) by agar dilution method; assay type: functional, Salmonella enterica subsp. enterica serovar Typhimurium; outline: as §1
Citrobacter freundii = test: In vitro minimum inhibitory concentration for Citrobacter freundii (ATCC-8090) by agar dilution method; assay type: functional; outline: as §1
Klebsiella pneumoniae = test: In vitro minimum inhibitory concentration for Klebsiella pneumoniae (ATCC-10031) by agar dilution method; assay type: functional
[4] = Serratia marcescens, read-out: MIC
[5] = Staphylococcus epidermidis, read-out: MIC
[6] = Escherichia coli, read-out: MIC
[7] = Proteus vulgaris, read-out: MIC
[8] = Klebsiella aerogenes, read-out: MIC
[9] = Staphylococcus aureus, ATCC 6538p, read-out: MIC
[10] = Pseudomonas aeruginosa, read-out: MIC
[11] = Enterobacter cloacae, read-out: MIC
[12] = Salmonella enterica, read-out: MIC
[13] = Citrobacter freundii, read-out: MIC
[14] = Klebsiella pneumoniae, read-out: MIC

With `CC(C)(O/N=C(\C(=O)N[C@@H]1C(=O)N2C(C(=O)[O-])=C(C[n+]3ccccc3)CS[C@H]12)c1csc(N)n1)C(=O)O` [CEFTAZIDIME] the MIC (Serratia marcescens; [4]) was 0.13 µg/mL (≈ 0.238 µM), the MIC [1, 5] was 4 µg/mL (≈ 7.32 µM) and the MIC (Escherichia coli; [6]) was 0.06 µg/mL (≈ 0.11 µM). It also gave an MIC (Proteus vulgaris; [7]) of 0.06 µg/mL (≈ 0.11 µM), an MIC (Klebsiella aerogenes; [8]) of 4 µg/mL (≈ 7.32 µM) and an MIC (Staphylococcus aureus; [9]) of 8 µg/mL (≈ 14.6 µM). The MIC (Pseudomonas aeruginosa [2]) was 2 µg/mL (≈ 3.66 µM), the MIC (Pseudomonas aeruginosa [3]; [10]) was 1 µg/mL (≈ 1.83 µM) and the MIC (Enterobacter cloacae; [11]) was 0.03 µg/mL (≈ 0.0549 µM). The MIC (Salmonella typhimurium; [12]) was 0.25 µg/mL (≈ 0.457 µM) and the MIC (Citrobacter freundii; [13]) was 0.13 µg/mL (≈ 0.238 µM).

In the case of `CC(C)(O/N=C(\C(=O)NC1C(=O)N2C(C(=O)[O-])=C(CSc3nc(N)c4c([n+]3N)CCCC4)CSC12)c1cnc(N)s1)C(=O)O` (stereo not drawn), the MIC (Serratia marcescens; [4]) is reported as 0.25 µg/mL (≈ 0.377 µM), the MIC [1, 5] is reported as 2 µg/mL (≈ 3.01 µM) and the MIC (Escherichia coli; [6]) is reported as 0.06 µg/mL (≈ 0.0904 µM). It also gave an MIC (Proteus vulgaris; [7]) of 0.06 µg/mL (≈ 0.0904 µM), an MIC (Klebsiella aerogenes; [8]) of 0.5 µg/mL (≈ 0.753 µM) and an MIC (Staphylococcus aureus; [9]) of 4 µg/mL (≈ 6.03 µM). It also gave an MIC (Pseudomonas aeruginosa [2]) of 4 µg/mL (≈ 6.03 µM), an MIC (Pseudomonas aeruginosa [3]; [10]) of 2 µg/mL (≈ 3.01 µM) and an MIC (Enterobacter cloacae; [11]) of 0.02 µg/mL (≈ 0.0301 µM). For the same molecule, the MIC (Salmonella typhimurium; [12]) was 0.13 µg/mL (≈ 0.196 µM), the MIC (Klebsiella pneumoniae; [14]) was 0.06 µg/mL (≈ 0.0904 µM) and the MIC (Citrobacter freundii; [13]) was 0.06 µg/mL (≈ 0.0904 µM).

`Cc1cc(C)[n+](C)c(SCC2=C(C(=O)[O-])N3C(=O)C(NC(=O)/C(=N\OC(C)(C)C(=O)O)c4cnc(N)s4)C3SC2)n1` (stereo not drawn) showed an MIC (Serratia marcescens; [4]) of 0.25 µg/mL (≈ 0.402 µM), an MIC [1, 5] of 8 µg/mL (≈ 12.9 µM) and an MIC (Escherichia coli; [6]) of 0.13 µg/mL (≈ 0.209 µM). The MIC (Proteus vulgaris; [7]) was 0.06 µg/mL (≈ 0.0965 µM), the MIC (Klebsiella aerogenes; [8]) was 4 µg/mL (≈ 6.43 µM) and the MIC (Staphylococcus aureus; [9]) was 8 µg/mL (≈ 12.9 µM). For the same molecule, the MIC (Pseudomonas aeruginosa [2]) was 4 µg/mL (≈ 6.43 µM), the MIC (Pseudomonas aeruginosa [3]; [10]) was 4 µg/mL (≈ 6.43 µM) and the MIC (Enterobacter cloacae; [11]) was 0.06 µg/mL (≈ 0.0965 µM). It also gave an MIC (Salmonella typhimurium; [12]) of 0.5 µg/mL (≈ 0.804 µM), an MIC (Klebsiella pneumoniae; [14]) of 0.13 µg/mL (≈ 0.209 µM) and an MIC (Citrobacter freundii; [13]) of 0.25 µg/mL (≈ 0.402 µM).

With `Cc1c(N)nc(SCC2=C(C(=O)[O-])N3C(=O)C(NC(=O)/C(=N\OC(C)(C)C(=O)O)c4cnc(N)s4)C3SC2)[n+]2ncn(C)c12` (stereo not drawn) the MIC (Serratia marcescens; [4]) was 0.25 µg/mL (≈ 0.377 µM), the MIC [1, 5] was 2 µg/mL (≈ 3.02 µM) and the MIC (Escherichia coli; [6]) was 0.13 µg/mL (≈ 0.196 µM). The MIC (Proteus vulgaris; [7]) was 0.06 µg/mL (≈ 0.0905 µM), the MIC (Klebsiella aerogenes; [8]) was 1 µg/mL (≈ 1.51 µM) and the MIC (Staphylococcus aureus; [9]) was 8 µg/mL (≈ 12.1 µM). The MIC (Pseudomonas aeruginosa [2]) was 4 µg/mL (≈ 6.04 µM), the MIC (Pseudomonas aeruginosa [3]; [10]) was 2 µg/mL (≈ 3.02 µM) and the MIC (Enterobacter cloacae; [11]) was 0.02 µg/mL (≈ 0.0302 µM). The MIC (Salmonella typhimurium; [12]) was 0.25 µg/mL (≈ 0.377 µM), the MIC (Klebsiella pneumoniae; [14]) was 0.06 µg/mL (≈ 0.0905 µM) and the MIC (Citrobacter freundii; [13]) was 0.06 µg/mL (≈ 0.0905 µM).

`C[n+]1c(N)cc(N)nc1SCC1=C(C(=O)[O-])N2C(=O)C(NC(=O)/C(=N\OC(C)(C)C(=O)O)c3cnc(N)s3)C2SC1` (stereo in doubt; 23) gave an MIC (Serratia marcescens) of 0.13 µg/mL (≈ 0.208 µM), an MIC [1] of 2 µg/mL (≈ 3.21 µM) and an MIC (Escherichia coli) of 0.06 µg/mL (≈ 0.0962 µM). For the same molecule, the MIC (Proteus vulgaris) was 0.06 µg/mL (≈ 0.0962 µM), the MIC (Klebsiella aerogenes) was 2 µg/mL (≈ 3.21 µM) and the MIC (Staphylococcus aureus) was 4 µg/mL (≈ 6.41 µM). The MIC (Pseudomonas aeruginosa [3]) was 2 µg/mL (≈ 3.21 µM), the MIC (Enterobacter cloacae) was 0.06 µg/mL (≈ 0.0962 µM) and the MIC (Salmonella typhimurium) was 0.25 µg/mL (≈ 0.401 µM). It also gave an MIC (Klebsiella pneumoniae) of 0.06 µg/mL (≈ 0.0962 µM) and an MIC (Citrobacter freundii) of 0.13 µg/mL (≈ 0.208 µM).
